T cruzi inh: blocks replication of Trypanosoma cruzi. T. cruzi beta-gal in NIH3T3, luminescence, 90 h. 300,000 compounds, 1.4% hits. AID 1885. inhibition, % (concentration not given with the values);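 active = mean inhibition across valid replicates above about 55%, limit read from the data; inconclusive = mean below that limit but half or more replicates reach it; inactive = mean below it, under half of replicates reach it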;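 note: signal also drops with host cell toxicity which is not excluded here; 0% = plate median of DMSO wells and 100% = zero luminescence signal; higher percent means less beta-gal luminescence so fewer parasites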
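compound dosing = single 50 nL compound addition per well in DMSO | material = NIH/3T3 host cells with β-galactosidase reporter T. cruzi | input = 5,000 host fibroblasts per well | timing = ≥90 h infection period, 3 h prior cell attachment | read-out basis = percent inhibition of parasite-derived β-gal signal | detection = GalScreen β-gal luminescence, detergent lysis, 60 min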
Beta apoptosis: beta cell apoptosis inhibition; INS-1E cytokine-induced death, ATP luminescence, 48 h; percent of positive-control rescue, neutral wells zero; protection from apoptosis, % (no concentration beside the values); 300,000 compounds, 0.8% hits;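 active = Every replicate reaches about 75%, or at least half do and their mean reaches it too, limit read from the data; inconclusive = At least half of replicates reach the limit but their mean does not; inactive = Under half of replicates reach the limit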;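 note: 0% = cytokine-treated negative control wells and 100% = positive control rescue; higher means more ATP so stronger rescue from cytokine killing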
CSC inhib: cancer stem cell inhibition; cancer stem cell-like cells viability, luminescence; inhibition, % at 7.5 µM; 300,000 compounds, 1.1% hits; AID 2717; in the data active = inhibition above about 75%; inconclusive = no clear call, values can overlap the other calls; tested in HMLE shEcad cells
HIF act: HIF pathway transcriptional activation | U2OS HRE-luciferase reporter, luminescence; normalized: DMSO 0%, desferrioxamine 100% | activation, % at 7.5 µM (by protocol) | 300,000 compounds, 0.32% hits | AID 1910;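 active = mean activation of at least 10% of the iron chelator positive control signal, with at least half of replicates also reaching 10%; inconclusive = mean and replicate majority disagree about reaching 10%; inactive = mean and most replicates under 10%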
SKKanGAS inh: blocks kanamycin growth of S. pyogenes SKKanGAS strain | 300,000 compounds, 1.3% hits | inhibition, % at 7.5 µM | BacTiter-Glo, 6 h | AID 1662;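 active = mean replicate score, as percent of positive control median, at least 50; inconclusive = mean below 50 but one replicate at or above 50; inactive = mean and every replicate below 50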;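 note: strain carries kanamycin resistance gene driven by streptokinase promoter and grows in 40 µg/ml kanamycin; loss of luminescence reflects streptokinase promoter inhibition or plain growth inhibition; 0% = median of DMSO wells and 100% = positive control at its reference dose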
PfHsp90 yeast 2: growth inhibition of yeast expressing Plasmodium Hsp90; S. cerevisiae expressing PfHsp90, BacTiter-Glo ATP, 48 h; yeast lacking PDR1 and PDR3 efflux regulators; inhibition, % at 9.4 µM; 310,000 compounds, 0.32% hits; AID 504621;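 active = every replicate shows inhibition above about 80%, whatever the replicate mean, limit read from the data; inconclusive = mean inhibition reaches the set limit but some replicate falls short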;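 note: 0% = DMSO neutral controls and 100% = 20 µM radicicol positive controls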
* = called active by the depositor; u = inconclusive; x = no result shown; + = active, no number. A selection: hits, their analogues and other compounds. The true share with any hit is near 3.6%.

SMILES	T cruzi inh	Beta apoptosis	CSC inhib	HIF act	SKKanGAS inh	PfHsp90 yeast 2
NCC12CC3CC(C1)CC(c1ccc(Cl)cc1)(C3)C2	64*	0	1	-4	0	-1
O=C(CSc1nc2ccccc2s1)N1N=C(c2cccs2)CC1c1ccc(F)cc1 (stereo not drawn)	56*	10	-9	1	-3	-19
Cn1nnnc1SCC1=C(C(=O)O)N2C(=O)C(NC(=O)C3CC3c3ccccc3)C2SC1 (stereo not drawn)	-1	-12	-12	-1	101*	6
CC(C)N=c1cc2n(-c3ccc(Cl)cc3)c3ccccc3nc-2cc1Nc1ccc(Cl)cc1	44	114*	104*	0	98*	11
CC(=O)c1ccc(N2C(=NC(=O)COc3ccccc3)SC3CS(=O)(=O)CC32)cc1 (stereo not drawn)	-6	0	1	473*	-2	8
Cc1ccc(-c2cc(-c3cccc(F)c3)n[nH]2)c(O)c1	6	5	-2	8	52*	6
CCCNC(=O)/C(C#N)=C1\N=C(NC(=O)c2cccs2)c2ccccc21	-3	-4	-10	0	-3	-14
COc1ccc2c(c1)NC(c1ccc(N(C)C)cc1)c1cccn1-2 (stereo not drawn)	35	6	4	0	28	-1
CC(=O)Nc1sc(NC(=O)c2ccc([N+](=O)[O-])cc2)nc1-c1cccs1	33	3	-2	0	56*	-1
CC(O)CC(C(=O)NNc1ccccc1)C(=O)NNc1ccccc1 (stereo not drawn)	1	x	92*	0	1	20
CCCCC[n+]1ccn(C2=C([O-])c3ccccc3C(=O)/C2=N\S(=O)(=O)c2ccc(Cl)cc2)c1	46	109*	17	-2	73*	14
Cc1cccc(OCC(=O)N2CCc3ccccc3C2)c1	-14	-9	-4	2	10	2
CCOC(=O)c1ccc(NC2=CC(=O)C(=O)c3ccccc32)cc1	47	40	-7	2	70*	-16
Cc1ccc(S(=O)(=O)n2cc(-c3ccccc3)c3ccccc32)cc1	x	15	99*	x	x	-10
O=C(NNC(=S)NC(=O)c1ccccc1)c1ccc(O)cc1	-18	11	8	0	74*	16
CC(C)NCC(O)Cn1c2c(c3ccccc31)CCc1c-2cnn1-c1ccccc1 (stereo not drawn)	40	113*	14	6	4	11
COc1ccc(N2CCN(Cc3nc(-c4ccc(Cl)cc4Cl)no3)CC2)cc1	-2	x	-4	0	-4	-16
C/C(=N\NC(N)=S)C1C2C3CC4C5CC(C42)C1C53 (stereo not drawn)	77*	10	x	0	-10	-6
O=C(Nc1cccc([N+](=O)[O-])c1)NN1CCCCCC1	x	x	x	x	x	26
Cn1c(CNC(=O)c2ccc(Cl)cc2)nnc1SCC(=O)N1CCOCC1	-6	0	-3	0	-2	28
CCC(C(=O)OCC(=O)Nc1ccc(SC(F)F)cc1)c1ccccc1 (stereo not drawn)	58*	x	x	0	-3	1
Cc1ccc2nc3c(cc(C(N)=S)c(=N)n3CCCOC(C)C)c(=O)n2c1	64*	9	x	0	1	-4
CN(C)c1cc[n+](Cc2c(Cl)cccc2Cl)cc1	50	97*	7	-1	-5	58
S=c1nc(SCc2ccccc2)[nH]c2ccccc12	25	3	55	0	76*	-3
Cc1ccc(Nc2nc(CSc3nnc(-c4ccncc4)n3C)cs2)cc1	49	6	-4	258*	0	13
SMILES	T cruzi inh	Beta apoptosis	CSC inhib	HIF act	SKKanGAS inh	PfHsp90 yeast 2
CNC(CC(=O)c1ccc([N+](=O)[O-])cc1)C(Cl)(Cl)Cl (stereo not drawn)	x	4	76*	x	x	109*
N#CC1(NC(=O)COC(=O)c2cc(O)c3ccccc3c2O)CCCCC1	4	-2	89*	-1	8	-16
Cc1nn(C)c(C)c1C1C(C#N)=C(N)OC2=C1C(=O)CC(C)(C)C2 (stereo not drawn)	-11	6	-5	0	0	-17
O=C1CCN(CC2CCCCC2)C=C1C(=O)c1ccccc1	x	x	x	x	x	-9
CC(=O)NS(=O)(=O)c1ccc(NC(=O)CC(C)c2ccccc2)cc1 (stereo not drawn)	-17	x	-5	0	6	9
O=S(=O)(Nc1cc(S(=O)(=O)N2CCOCC2)ccc1Cl)c1ccccc1	x	-4	-16	x	x	4
CN(C(=O)COC(=O)C12CC3CC(CC(Cl)(C3)C1)C2)c1ccccc1	x	3	-12	x	x	x
CCOc1ccc(CN(C)C(=O)CNC(=O)C2CCCCC2)cc1	2	-7	0	0	-4	7
O=C(Nc1ccc(Cl)cc1)N(Cc1cccnc1)Cc1ccco1	61*	-1	2	0	6	x
Cc1ccc(NC(=O)c2c(C(F)(F)F)nn(C)c2Cl)cc1C	-1	-4	0	1	1	14
COc1cccc(C2=CC(=O)C(C(C)(C)C)N2C(C)(C)C)c1 (stereo not drawn)	x	x	x	x	x	-29
CCOc1ccc(C(=O)NC(=S)N(Cc2ccccc2)Cc2ccccc2)cc1	u	18	28	1	98*	x
CC(=O)Nc1ccc(NC(=O)CSc2ccccn2)cc1	-29	2	-26	1	2	21
CN(C)CCCn1c(-c2ccccc2)nc(=S)c2c1CCCC2	59*	-3	x	0	11	x
Cn1ccsc1=NC(=O)c1ccccc1F	-5	0	-10	0	3	14
O=c1cc(-c2ccccc2)cc(-c2ccccc2)n1O	-22	43	-3	-1	9	+
Cc1cccc2c1NC(=O)C21OCC(CO)([N+](=O)[O-])CO1 (stereo not drawn)	-4	2	-13	1	0	-9
O=C(OCC(=O)N1CCC(c2ccccc2)=N1)c1ccc(Cl)s1	x	-4	1	x	x	-2
COC(=O)CCCn1nc(NC(=O)c2ccco2)cc1C	-3	x	-1	0	-1	28
Cc1nnc(N/N=C/c2cccc(OCc3ccc(Cl)c(Cl)c3)c2)n1N	-1	16	21	0	8	-11
Cc1ccc(NC(=O)/C=N/OCC(=O)NCc2ccccc2Cl)cc1	9	-1	3	0	-6	-29
O=C(O)CCSc1nc2ccccc2s1	-10	0	-2	-2	-11	8
COc1ccc2[nH]c3c(c2c1)CCN1C(=O)N([C@@H](C)C(=O)NC2CC2)C(=O)[C@]31C	-20	-6	-12	0	-1	9

Compound activity: PubChem, Broad Institute
